Measured values of several laboratories.
Protocols differ between the studies behind these lines.
Target: Tyrosine-protein kinase FRK (FRK, Homo sapiens, UniProt P42685)

Structure (SMILES) | assay | conditions | quantity | value
COc1cc2ncnc(Nc3ccc(Oc4ccccc4)cc3C)c2cc1OC | enzyme activity, inhibitor | 1 µM | inhibition | 63%
CC1=C(C#N)[C@@H](c2ccc3[nH]nc(C)c3c2)C(C#N)=C(c2ccc(Cl)cc2)N1 | cell-free assay, competition with immobilised ligand | 1 µM | remaining binding | 100%
CCN(CC)c1ccc(C2=NNC(=O)CC2C)cc1[N+](=O)[O-] (stereo not shown) | enzyme activity, inhibitor | 10 µM | remaining activity | 83%
C[C@@H]1CN(c2cc(-c3n[nH]c4ccc(OC5(C)CC5)cc34)ncn2)C[C@H](C)O1 | cell-free assay, competition with immobilised ligand | 0.1 µM | remaining binding | 100%
COc1cc2c(Nc3ccc(Br)cc3F)ncnc2cc1OCC1CCN(C)CC1 | cell-free assay | 0.5 µM | remaining signal | 79.5%
CC(C)(C)c1nc(-c2cccc(NS(=O)(=O)c3c(F)cccc3F)c2F)c(-c2ccnc(N)n2)s1 | enzyme activity, inhibitor, radiometric | 1 µM | remaining activity | 111%
O=c1c2ccccc2[nH]c(=S)n1CCN1CCC(=C(c2ccc(F)cc2)c2ccc(F)cc2)CC1 | enzyme activity, inhibitor | 0.5 µM | remaining activity | 100%
CNC(=O)c1cc2c(Oc3ccc(NC(=O)C4(C(=O)Nc5ccc(F)cc5)CC4)cc3)ccnc2cc1OC | enzyme activity, inhibitor, radiometric | 1 µM | inhibition | 99%
Cc1c(C(=O)O)cc(-c2ccc(C3CCNCC3)cc2)c2ccc(-c3ccc(C(F)(F)F)cc3)cc12 | cell-free assay, competition with immobilised ligand | 1 µM | remaining binding | 100%
Cc1ccc(C(=O)Nc2ccc(CN3CCN(C)CC3)c(C(F)(F)F)c2)cc1C#Cc1cnc2cccnn12 | enzyme activity, inhibitor | 23.5 nM | remaining activity | 16%
O=C1Nc2ccc(Cl)cc2C1=Cc1cc(Cl)c(O)c(Cl)c1 | cell-free assay | 0.5 µM | remaining signal | 70.3%
COc1cc(Cl)c(C(=O)N[C@@H](CN[C@H]2CC[C@@H](N)CC2)Cc2ccc(C#N)cc2)cc1-c1ccc(CN[C@H](C)c2ccc(C)cc2)o1 | enzyme activity, inhibitor | 1 µM | remaining activity | 99%
CCOCCn1cc(C(=O)Nc2ccc(-n3nc(-c4cccnc4)cc3C(F)(F)F)cn2)ccc1=O | cell-free assay, competition with immobilised ligand | 1 µM | remaining binding | 100%
COc1cc2nccc(Oc3ccc(NC(=O)c4c5n(n(-c6ccc(F)cc6)c4=O)CCCC5)cc3)c2cc1OC | enzyme activity, inhibitor | 0.1 µM | inhibition | 86%
O=c1cc(-c2cccc3c2Sc2ccccc2S3)oc(N2CCOCC2)c1 | enzyme activity, inhibitor | 0.5 µM | remaining activity | 99.5%
O=C(Nc1cnn(-c2csc(C(=O)NC3COC3)c2)c1)Nc1ccccc1Cl | enzyme activity, inhibitor | 5 µM | remaining activity | 97.4%
CC(=O)N1CCC(c2ccc(C(=O)NC3=NCCN3)cc2C(F)(F)F)CC1 | cell-free assay, competition with immobilised ligand | 1 µM | remaining binding | 97%
Nc1ncnc2occ(-c3ccc(NC(=O)Nc4cc(C(F)(F)F)ccc4F)cc3)c12 | cell-free assay, inhibitor | 20 µM | remaining signal | 0.15%
C[C@@]1(Cc2ccc(C#N)cc2)C(=O)N(c2cc(Cl)cc(Cl)c2)c2ncc(C(=O)NC3(c4nc(C5CCC5)no4)CC3)n21 | cell-free assay, competition with immobilised ligand | 1 µM | remaining binding | 81%
O=C(Nc1cnn(-c2csc(C(=O)NC3COC3)c2)c1)Nc1c(F)cccc1Cl | enzyme activity, inhibitor | 5 µM | remaining activity | 95.6%
Cc1nc(N2CC[C@@H](O)C2)ncc1-c1cc(C(F)(F)F)cc2[nH]ncc12 | cell-free assay, competition with immobilised ligand | 1 µM | remaining binding | 98%
CCN(CC)CCNC(=O)c1c(C)[nH]c(/C=C2\C(=O)Nc3ccc(F)cc32)c1C | enzyme activity, inhibitor | 0.3 µM | inhibition | 47%
